{"source": "ChEMBL document CHEMBL1125710", "about": "“Structure/activity and molecular modeling studies of the lophotoxin family of irreversible nicotinic receptor antagonists” (J Med Chem, 1991)", "note": "pEC50: −log10 of the molar value. “And” between values parts separate entries of the source, which are not always exact repeats. Equal entries are not always repeated. The source made the active and inactive calls. The calls are words filed in the database; no cut-off is given here.", "data": [{"biological_target": "T1, Acetylcholine receptor (Torpedo californica, UniProt P02710+P02712+P02714+P02718)", "T1 sequence (P02710 whole entry)": "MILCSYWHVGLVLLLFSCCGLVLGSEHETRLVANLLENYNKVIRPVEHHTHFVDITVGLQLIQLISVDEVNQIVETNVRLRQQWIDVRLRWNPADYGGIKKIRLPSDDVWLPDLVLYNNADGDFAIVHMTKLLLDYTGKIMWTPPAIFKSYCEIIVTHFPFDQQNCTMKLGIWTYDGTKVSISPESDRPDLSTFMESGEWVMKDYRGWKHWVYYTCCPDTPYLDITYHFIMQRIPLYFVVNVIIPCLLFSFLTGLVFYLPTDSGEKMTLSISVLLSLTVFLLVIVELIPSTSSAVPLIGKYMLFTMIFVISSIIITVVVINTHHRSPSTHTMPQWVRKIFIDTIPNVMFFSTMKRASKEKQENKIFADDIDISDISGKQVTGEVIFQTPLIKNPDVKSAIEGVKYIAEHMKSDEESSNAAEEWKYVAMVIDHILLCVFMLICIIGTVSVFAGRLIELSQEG", "T1 sequence (P02712 whole entry)": "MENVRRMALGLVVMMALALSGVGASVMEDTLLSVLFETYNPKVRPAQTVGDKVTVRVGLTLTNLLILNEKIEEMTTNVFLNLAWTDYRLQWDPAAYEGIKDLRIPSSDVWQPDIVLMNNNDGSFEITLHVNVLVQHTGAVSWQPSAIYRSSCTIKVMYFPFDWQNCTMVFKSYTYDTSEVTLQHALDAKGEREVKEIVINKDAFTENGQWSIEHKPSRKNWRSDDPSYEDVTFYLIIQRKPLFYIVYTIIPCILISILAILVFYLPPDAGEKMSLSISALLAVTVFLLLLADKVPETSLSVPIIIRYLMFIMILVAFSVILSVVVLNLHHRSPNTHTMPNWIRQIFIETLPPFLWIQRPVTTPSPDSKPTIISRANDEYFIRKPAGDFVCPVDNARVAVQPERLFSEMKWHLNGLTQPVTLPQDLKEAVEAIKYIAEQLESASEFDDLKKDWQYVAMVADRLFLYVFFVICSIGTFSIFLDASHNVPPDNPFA", "T1 sequence (P02718 whole entry)": "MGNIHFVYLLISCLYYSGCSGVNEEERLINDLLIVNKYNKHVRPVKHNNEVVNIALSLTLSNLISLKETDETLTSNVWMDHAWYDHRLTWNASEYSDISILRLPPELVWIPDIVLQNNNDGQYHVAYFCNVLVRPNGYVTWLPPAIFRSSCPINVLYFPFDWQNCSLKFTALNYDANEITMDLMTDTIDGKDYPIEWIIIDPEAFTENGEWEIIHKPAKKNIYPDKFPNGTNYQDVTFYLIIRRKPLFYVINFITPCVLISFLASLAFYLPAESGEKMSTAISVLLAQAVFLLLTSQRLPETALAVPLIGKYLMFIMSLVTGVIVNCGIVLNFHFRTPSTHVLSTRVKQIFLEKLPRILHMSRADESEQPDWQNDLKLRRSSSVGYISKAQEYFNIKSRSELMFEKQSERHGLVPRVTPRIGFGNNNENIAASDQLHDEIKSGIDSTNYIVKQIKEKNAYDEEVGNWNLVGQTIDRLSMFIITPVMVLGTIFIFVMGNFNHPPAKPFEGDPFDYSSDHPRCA", "T1 sequence (P02714 whole entry)": "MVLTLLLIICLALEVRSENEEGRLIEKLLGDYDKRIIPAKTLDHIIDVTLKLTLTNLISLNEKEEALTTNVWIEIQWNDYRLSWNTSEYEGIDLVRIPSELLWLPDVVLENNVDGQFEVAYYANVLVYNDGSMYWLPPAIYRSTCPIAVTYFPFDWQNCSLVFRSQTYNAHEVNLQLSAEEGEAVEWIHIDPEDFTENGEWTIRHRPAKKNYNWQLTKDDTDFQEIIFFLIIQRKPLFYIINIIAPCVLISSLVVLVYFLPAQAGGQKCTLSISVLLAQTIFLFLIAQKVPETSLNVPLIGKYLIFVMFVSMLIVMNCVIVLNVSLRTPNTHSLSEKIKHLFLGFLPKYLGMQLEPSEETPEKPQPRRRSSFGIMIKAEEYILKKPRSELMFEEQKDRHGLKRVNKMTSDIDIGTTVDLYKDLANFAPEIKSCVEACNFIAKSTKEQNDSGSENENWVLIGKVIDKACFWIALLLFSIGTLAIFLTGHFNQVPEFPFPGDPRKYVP", "assay": "In vitro inhibition of [125I]alpha-bungarotoxin binding to nicotinic acetylcholine receptor of Torpedo californica electric organ membranes", "assay_type": "tissue-based, Tetronarce californica", "conditions": "not given", "summary_of_the_method": "(§1)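 Torpedo californica electric-organ membranes (ca. 1.0 pmol α-toxin sites) in 10 mM sodium phosphate pH 7.4 with 1.0 mM EDTA and 1.0 mM EGTA. Analogue in DMSO reacted 2 or 16 h at 23 °C, then 2-5-fold molar excess [125I]-α-bungarotoxin for 60 min. Duplicate aliquots filtered on DE81, washed, gamma-counted. Apparent EC50 is 50% inhibition of specific binding.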", "values": [{"compound": "C=C(C)[C@@H]1CC2=C(C(=O)OC)C=C(O2)[C@@H]2O[C@@]2(C)C[C@H]2OC(=O)[C@@]3(O[C@H]23)[C@@H](OC(C)=O)C1", "pEC50": 3.90}, {"compound": "C=C(CO)[C@H]1C[C@H](O)[C@@]23O[C@@H]2[C@@H](C[C@]2(C)O[C@H]2C2=CC(C)=C(O2)[C@@H]1OC(C)=O)OC3=O", "pEC50": 4.59}, {"compound": "C=C(C(=O)OC)[C@H]1C[C@H](OC(C)=O)C2=C[C@@H](C[C@]3(C)O[C@H]3C3=CC(C)=C(O3)[C@@H]1OC(C)=O)OC2=O", "pEC50": 5.13}, {"compound": "C=C(C)[C@@H]1CC2=C(CO)C=C(O2)[C@@H]2O[C@@]2(C)C[C@H]2OC(=O)[C@@]3(O[C@H]23)[C@@H](OC(C)=O)C1", "pEC50": 4.35}, {"compound": "C=C(CO)[C@H]1C[C@H](OC(C)=O)[C@@]23O[C@@H]2[C@@H](CC2(C)O[C@H]2C2=CC(C)=C(O2)[C@@H]1O)OC3=O", "note": "(single isomer, unassigned)", "pEC50": 4.09}, {"compound": "C=C(C=O)[C@@H]1CC2=C(C(=O)OC)C=C(O2)[C@@H]2O[C@@]2(C)C[C@H]2OC(=O)[C@@]3(O[C@H]23)[C@@H](OC(C)=O)C1", "pEC50": 3.98}, {"compound": "C=C(C)[C@H]1C[C@H](OC(C)=O)C2=C[C@@H](C[C@]3(C)O[C@H]3C3=CC(C)=C(O3)[C@@H]1OC(C)=O)OC2=O", "pEC50": 4.84}, {"compound": "C=C(C)[C@@H]1CC2=C(C(=O)OC)C=C(O2)[C@@H]2O[C@@]2(C)C[C@@H]2C=C(C(=O)O2)[C@@H](OC(C)=O)C1", "note": "[ACETOXYPUKALIDE]", "pEC50": 4.04}, {"compound": "C=C(CO)[C@H]1C[C@H](OC(C)=O)[C@@]23O[C@@H]2[C@@H](C[C@]2(C)O[C@H]2C2=CC(C)=C(O2)[C@@H]1OC(C)=O)OC3=O", "pEC50": 5.68}, {"compound": "C=C(C)[C@@H]1CC2=C(C=O)C=C(O2)[C@@H]2O[C@@]2(C)C[C@@H]2C=C(C(=O)O2)[C@@H](OC(C)=O)C1", "note": "[DEOXYLOPHOTOXIN]", "pEC50": 3.94}, {"compound": "CC(=O)O[C@H]1C[C@H](C2(C)CO2)[C@@H](OC(C)=O)C2=C(C)C=C(O2)[C@@H]2O[C@@]2(C)C[C@H]2OC(=O)[C@@]13O[C@H]23", "note": "(stereo partly drawn)", "pEC50": 4.60}, {"compound": "CC(=O)O[C@H]1C[C@H](C2(C)CO2)[C@@H](OC(C)=O)C2=C(C)C=C(O2)[C@@H]2O[C@@]2(C)C[C@@H]2C=C1C(=O)O2", "note": "(stereo partly drawn)", "pEC50": 4.92}]}, {"biological_target": "Acetylcholine receptor (Torpedo californica) (UniProt P02710+P02712+P02718+P02714)", "assay": "In vitro ability to inhibit the binding of [125I]alpha-bungarotoxin to nicotinic acetylcholine receptor on membranes prepared from the electric organs of Torpedo californica; Not active", "conditions": "Tetronarce californica", "summary_of_the_method": "as §1", "values": [{"compound": "COC(=O)c1cc2oc1C[C@@H](C(C)C)CCC1C[C@@H](C[C@](C)(O)C2)OC1=O", "Log EC50": "inactive"}, {"compound": "C=C(C)[C@H]1CCC2=C[C@@H](C[C@]3(C)O[C@H]3C3=CC(C(=O)OC)=C(C1)O3)OC2=O", "Log EC50": "inactive"}, {"compound": "C=C(C)[C@H]1CC2O[C@@](O)(/C(C)=C\\C(=O)/C=C(/C)C[C@H]3OC(=O)[C@@]24O[C@H]34)[C@@H]1OC(C)=O", "Log EC50": "inactive"}, {"compound": "C=C(CO)[C@H]1C[C@H](O)[C@@]23O[C@@H]2[C@@H](CC2(C)O[C@H]2C2=CC(C)=C(O2)[C@@H]1OC(C)=O)OC3O", "note": "(single isomer, unassigned)", "Log EC50": "inactive"}, {"compound": "C=C(C(=O)OC)[C@H]1CC2O[C@@](O)(/C(C)=C\\C(=O)/C=C(/C)C[C@H]3OC(=O)[C@@]24O[C@H]34)[C@@H]1OC(C)=O", "Log EC50": "inactive"}, {"compound": "C=C(CO)[C@H]1C[C@H](OC(C)=O)[C@@]23O[C@@H]2[C@@H](CC2(C)O[C@H]2C2=CC(C)=C(O2)[C@@H]1OC(C)=O)OC3O", "note": "(single isomer, unassigned)", "Log EC50": "inactive"}, {"compound": "C=C(C)[C@H]1CCC2=C[C@@H](C[C@]3(C)O[C@H]3C3=CC(C=O)=C(C1)O3)OC2=O", "Log EC50": "inactive"}, {"compound": "C=C(C)[C@H]1C[C@H](OC(C)=O)[C@@]23O[C@@H]2[C@@H](C[C@](C)(O)/C=C2/C=C(C=O)C(OCC)(C1)O2)OC3=O", "Log EC50": "inactive"}, {"compound": "C=C(C)[C@H]1CCC2=C[C@@H](C/C(C)=C/C3=CC(C(=O)OC)=C(C1)O3)OC2=O", "Log EC50": "inactive"}]}, {"biological_target": "T1, Acetylcholine receptor", "assay": "In vitro ability to inhibit the binding of [125I]-alpha-bungarotoxin to nicotinic acetylcholine receptor on membranes prepared from the electric organs of Torpedo californica", "assay_type": "tissue-based, Tetronarce californica, Electric organ", "conditions": "not given", "summary_of_the_method": "as §1", "values": [{"compound": "COc1cc2c3cc1Oc1cc(ccc1O)C[C@@H]1c4c(cc(OC)c(O)c4Oc4ccc(cc4)C[C@@H]3N(C)CC2)CC[N+]1(C)C", "pEC50": 2.49}]}, {"biological_target": "T1, Acetylcholine receptor", "assay": "In vitro ability to inhibit the binding of [125I]alpha-bungarotoxin to Nicotinic acetylcholine receptor on membranes prepared from the electric organs of Torpedo californica", "assay_type": "tissue-based, Tetronarce californica, Electric organ", "conditions": "not given", "summary_of_the_method": "as §1", "values": [{"compound": "C=C(C=O)[C@H]1C[C@H](OC(C)=O)[C@@]23O[C@@H]2[C@@H](C[C@]2(C)O[C@H]2C2=CC(C)=C(O2)[C@@H]1OC(C)=O)OC3=O", "pEC50": "5.54 and 5.03"}]}]}
